Results as given in ChEMBL document CHEMBL4196247, “Coumarinolignoids and Taraxerane Triterpenoids from Sapium discolor and Their Inhibitory Potential on Microglial Nitric Oxide Production” (J Nat Prod, 2018).

How the values were obtained:
[1] = test system: BV-2; test: Antineuroinflammatory activity in mouse BV2 cells assessed as inhibition of LPS-induced nitric oxide production measured after 24 hrs by Griess assay; type: functional, cell-based; conditions: BV-2, 24 h
In short: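 BV-2 microglia; minocycline served as the positive control, and IC50 values were reported.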

[2] = test system: BV-2; test: Cytotoxicity against mouse BV2 cells assessed as reduction in cell viability at 1 to 100 uM after 24 hrs by MTT assay; type: cell-based; conditions: bv-2, 24 h
In short: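 BV-2 viability was read by MTT at 1, 10, 30 and 100 μM in parallel with the NO-release test, to exclude NO drops caused by lost viability.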

IC50 [1] [µM] | SMILES | Activity [2]
> 50 | CC1(C)CC[C@]2(C(=O)O)CC=C3[C@]4(C)CC[C@H]5C(C)(C)[C@@H](O)CC[C@]5(C)[C@H]4CC[C@@]3(C)[C@@H]2C1 [ALEURITOLIC ACID] | Non-Toxic
4.2 | COc1c2c(cc3ccc(=O)oc13)O[C@@H](c1ccc(O)c(O)c1)[C@H](CO)O2 | Non-Toxic
46.5 | CC1(C)CC[C@]2(C(=O)O)CC=C3[C@]4(C)CC[C@H]5C(C)(C)[C@@H](OC(=O)/C=C/c6ccc(O)cc6)C[C@H](O)[C@]5(C)[C@H]4CC[C@@]3(C)[C@@H]2C1 | Non-Toxic
11.8 | COc1c2c(cc3ccc(=O)oc13)O[C@H](c1ccc(O)c(O)c1)[C@@H](CO)O2 | Non-Toxic
> 50 | CC(=O)O[C@H]1C[C@H](O)[C@]2(C)[C@H]3CC[C@]4(C)C(=CC[C@@]5(C(=O)O)CCC(C)(C)C[C@H]54)[C@]3(C)CC[C@H]2C1(C)C | Non-Toxic
> 50 | CC1(C)CC[C@]2(C(=O)O)CC=C3[C@]4(C)CC[C@H]5C(C)(C)C(=O)CC[C@]5(C)[C@H]4CC[C@@]3(C)[C@@H]2C1 | Non-Toxic
> 50 | CC1(C)CC[C@]2(C(=O)O)CC=C3[C@]4(C)CC[C@H]5C(C)(C)[C@@H](O)CC(=O)[C@]5(C)[C@H]4CC[C@@]3(C)[C@@H]2C1 | Non-Toxic
> 50 | CC(=O)O[C@H]1CC[C@]2(C)[C@H]3CC[C@]4(C)C(=CC[C@@]5(C(=O)O)CCC(C)(C)C[C@H]54)[C@]3(C)CC[C@H]2C1(C)C [ACETYL ALEURITOLIC ACID] | Non-Toxic
15.3 | COc1cc(/C=C/C(=O)O[C@H]2CC(=O)[C@]3(C)[C@H]4CC[C@]5(C)C(=CC[C@@]6(C(=O)O)CCC(C)(C)C[C@H]65)[C@]4(C)CC[C@H]3C2(C)C)ccc1O | Non-Toxic
4.9 | CN(C)c1ccc(O)c2c1C[C@H]1C[C@H]3[C@H](N(C)C)C(O)=C(C(N)=O)C(=O)[C@@]3(O)C(O)=C1C2=O [MINOCYCLINE] | 
1.7 | CC1(COC(=O)/C=C\c2ccc(O)cc2)CC[C@]2(C(=O)O)CC=C3[C@]4(C)CC[C@H]5C(C)(C)C(=O)C=C[C@]5(C)[C@H]4CC[C@@]3(C)[C@@H]2C1 (stereo not given in full) | Non-Toxic
> 50 | CC(=O)O[C@H]1CC(=O)[C@]2(C)[C@H]3CC[C@]4(C)C(=CC[C@@]5(C(=O)O)CCC(C)(C)C[C@H]54)[C@]3(C)CC[C@H]2C1(C)C | Non-Toxic
7.2 | O=c1ccc2cc3c(cc2o1)O[C@@H](c1ccc(O)c(O)c1)[C@H](CO)O3 | Non-Toxic
14 | CC1(C)CC[C@]2(C(=O)O)CC=C3[C@]4(C)CC[C@H]5C(C)(C)[C@@H](OC(=O)/C=C/c6ccc(O)cc6)CC(=O)[C@]5(C)[C@H]4CC[C@@]3(C)[C@@H]2C1 | Non-Toxic
> 50 | O=c1ccc2cc3c(cc2o1)O[C@@H](CO)[C@H](c1ccc(O)c(O)c1)O3 | Non-Toxic
2.7 | CC1(COC(=O)/C=C/c2ccc(O)cc2)CC[C@]2(C(=O)O)CC=C3[C@]4(C)CC[C@H]5C(C)(C)C(=O)C=C[C@]5(C)[C@H]4CC[C@@]3(C)[C@@H]2C1 (stereo not given in full) | Non-Toxic
5.8 | O=c1ccc2cc3c(cc2o1)O[C@H](CO)[C@@H](c1ccc(O)c(O)c1)O3 | Non-Toxic
13.8 | O=c1ccc2cc3c(cc2o1)O[C@H](c1ccc(O)c(O)c1)[C@@H](CO)O3 | Non-Toxic
